The source made the active and inactive calls. No cut-off for these calls is given here.
How the values were obtained:
Rattus norvegicus [1] = assay: Procognitive effect in Harlan Wistar rat assessed as exploring time of familiar rat during social investigatory behaviour at 1 mg/kg, po administered 30 mins prior to testing measured for 5 mins by social learning test (reference value: 27.6 secs); assay type: functional
Mus musculus [2] = assay: Cognitive enhancing effect in CD1 albino mouse assessed as increase in retention latency at 1 to 10 mg/kg, po administered 30 mins prior to testing measured after 24 hrs by passive avoidance test relative to control; assay type: functional, organism-based
How it was run: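 Step-through passive avoidance in male CD-1 mice (22–24 g). Test drugs were given po, suspended in 1% carboxymethylcellulose at 10 ml/kg, 30 min before the training session. For the antiamnesic arm, scopolamine 1.5 mg/kg was injected immediately after punishment. Retention latency was compared with CMC-treated controls, n = 10–12 mice per group.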

[3] = target: GABA A receptor alpha-2/beta-2/gamma-2 (Homo sapiens) (UniProt P47870+P18507+P47869); assay: Displacement of [3H]Ro15-1788 from recombinant GABA-A alpha2beta2gamma2 receptor benzodiazepine binding site (unknown origin) at 10 uM after 1 hr relative to control; assay type: protein-complex assay
How it was run: (§1)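 Membranes came from clonal mammalian cell lines expressing α1β2γ2, α2β2γ2 or α5β3γ2 receptors, grown in MEM/EBSS with 10% FCS at 37 °C. Membranes were resuspended in 10 mM potassium phosphate, pH 7.4, with 100 mM KCl. Assays used 1–2 nM [3H]Ro15-1788 and test compound from 10^-9 to 10^-5 M, at least six concentrations. Diazepam at 10^-5 M defined nonspecific binding. Incubation ran 1 h at 4 °C. Single-point % inhibition was measured at 10 µM, and Ki by curve fitting; n = 5, in duplicate.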

Rattus norvegicus [4] = assay: Procognitive effect in Harlan Wistar rat assessed as decrease in exploring time of unfamiliar rat during social investigatory behaviour at 1 to 10 mg/kg, po administered 30 mins prior to testing measured for 5 mins by social learning test relative to control; assay type: functional, organism-based
Rattus norvegicus [5] = assay: Induction of acetylcholine release in Harlan Wistar rat parietal cortex at 10 mg/kg, ip after 60 to 80 mins by microdialysis method; assay type: functional, organism-based; parameters: dose 10 mg/kg
How it was run: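 Microdialysis in the parietal cortex of male Wistar rats, with a horizontal tube implanted at AP 0.5 mm and H 2.3 mm from bregma. One day after surgery the tube was perfused with Ringer containing physostigmine. After a 1 h settling period, 20-min fractions were collected into HCl. Drug was given ip in 1% CMC at time 0. ACh was measured by HPLC with electrochemical detection, n = 6 rats.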

Mus musculus [6] = assay: Neurotoxicity in CD1 albino mouse assessed as decrease in number of falls from rotating rod at 10 mg/kg, po by rota-rod test relative to control; assay type: toxicity, organism-based; parameters: dose 10 mg/kg, route oral; conditions: in vivo, TDE = time-dependent effect
How it was run: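 Motor coordination was tested on a rota-rod turning at 24 rpm in male CD-1 mice dosed po in 1% CMC. Falls within 30 s were counted at a pretest and at 15, 30, 45 and 60 min after dosing. Each value is the mean of five mice, compared with CMC-treated controls.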

[7] = target: T1, GABA-A receptor; alpha-1/beta-2/gamma-2 (Homo sapiens, UniProt P14867+P18507+P47870); assay: Displacement of [3H]Ro15-1788 from recombinant GABA-A alpha1beta2gamma2 receptor benzodiazepine binding site (unknown origin) after 1 hr; assay type: protein-complex assay; how it was run: as §1
T1 sequence (P14867 whole entry): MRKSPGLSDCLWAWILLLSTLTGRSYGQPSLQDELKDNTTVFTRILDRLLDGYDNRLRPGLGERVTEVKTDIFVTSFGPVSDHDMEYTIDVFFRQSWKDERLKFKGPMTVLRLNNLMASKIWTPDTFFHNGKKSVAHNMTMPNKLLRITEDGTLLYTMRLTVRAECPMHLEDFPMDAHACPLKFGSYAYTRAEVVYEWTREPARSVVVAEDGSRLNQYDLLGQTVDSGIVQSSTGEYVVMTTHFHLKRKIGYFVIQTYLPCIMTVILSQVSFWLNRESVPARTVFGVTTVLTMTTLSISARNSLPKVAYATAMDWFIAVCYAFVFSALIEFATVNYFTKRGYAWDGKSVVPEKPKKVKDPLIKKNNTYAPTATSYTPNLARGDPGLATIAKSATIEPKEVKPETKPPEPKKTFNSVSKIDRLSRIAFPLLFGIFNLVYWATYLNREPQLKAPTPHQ
T1 sequence (P47870 whole entry): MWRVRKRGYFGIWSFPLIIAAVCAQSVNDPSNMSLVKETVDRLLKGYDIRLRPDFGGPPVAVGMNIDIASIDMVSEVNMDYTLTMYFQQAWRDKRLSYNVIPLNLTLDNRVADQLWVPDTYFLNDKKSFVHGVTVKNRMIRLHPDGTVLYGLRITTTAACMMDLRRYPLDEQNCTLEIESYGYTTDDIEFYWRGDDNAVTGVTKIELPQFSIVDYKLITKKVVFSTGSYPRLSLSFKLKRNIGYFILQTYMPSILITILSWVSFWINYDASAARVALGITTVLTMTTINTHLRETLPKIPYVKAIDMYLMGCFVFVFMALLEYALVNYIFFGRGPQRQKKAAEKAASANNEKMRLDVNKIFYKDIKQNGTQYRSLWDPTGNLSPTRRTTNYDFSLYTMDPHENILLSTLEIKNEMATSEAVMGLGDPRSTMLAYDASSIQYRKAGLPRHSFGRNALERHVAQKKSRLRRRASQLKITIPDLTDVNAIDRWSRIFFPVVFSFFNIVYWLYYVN
T1 sequence (P18507 whole entry): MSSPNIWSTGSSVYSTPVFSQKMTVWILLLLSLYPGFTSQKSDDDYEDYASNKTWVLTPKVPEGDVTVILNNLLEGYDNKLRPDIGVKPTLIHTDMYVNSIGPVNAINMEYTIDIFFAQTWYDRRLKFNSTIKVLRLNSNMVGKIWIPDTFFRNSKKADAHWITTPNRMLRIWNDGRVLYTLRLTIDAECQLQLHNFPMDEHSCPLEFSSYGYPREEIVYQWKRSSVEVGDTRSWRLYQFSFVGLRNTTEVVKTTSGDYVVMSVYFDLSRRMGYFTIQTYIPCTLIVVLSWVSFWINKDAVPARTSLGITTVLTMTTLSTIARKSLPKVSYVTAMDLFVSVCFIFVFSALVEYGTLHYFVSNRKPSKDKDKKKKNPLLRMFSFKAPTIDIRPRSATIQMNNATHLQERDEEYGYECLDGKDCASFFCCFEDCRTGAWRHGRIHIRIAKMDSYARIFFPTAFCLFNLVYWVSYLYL

Mus musculus [8] = assay: Anticonvulsant activity in CD1 albino mouse assessed as protection against pentylenetetrazole-induced convulsions at 10 mg/kg, po administered 30 mins prior to pentylenetetrazole challenge measured over 30 mins (reference value: 7.1%); assay type: functional

## Cc1cnn2c1n[n+]([O-])c1ccc(OCc3ccncc3)cc12
Rattus norvegicus [1]
  Time: 33.2 s
Mus musculus [2]
  Activity: Active
[3]
  inhibition: 5%
Rattus norvegicus [4]
  Activity: inactive
Rattus norvegicus [5]
  Activity: Active
Mus musculus [6]
  Activity: tde
[7]
  Ki: 22.7 nM
Mus musculus [8]
  Activity: 0%

— ChEMBL document CHEMBL2346497, “Synthesis of novel cognition enhancers with pyrazolo[5,1-c][1,2,4]benzotriazine core acting at γ-aminobutyric acid type A (GABA(A)) receptor” (Bioorg Med Chem, 2013)
